In ChEMBL document CHEMBL1131263, “Substituted tetrahydropyrrolo[2,1-b]oxazol-5(6H)-ones and tetrahydropyrrolo[2,1-b]thiazol-5(6H)-ones as hypoglycemic agents” (1998):

How the values were obtained:
[1] = lowest concentration at which glucose utilized was greater than or equal to 140% of control value tested in a glucose utilization L6 myocyte in vitro assay; format: functional, Rattus norvegicus
How it was run: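 Differentiated rat L6 myotubes (day 11 or 13 after plating) exposed 20 h to compound in serum-free DMEM with 15 mM glucose and 1% final DMSO. Tested in quadruplicate at 3, 10, 30, 100, 300 µM. Glucose left in the medium read by glucose oxidase. Value is the lowest concentration giving at least 40% more utilization than control.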

Mus musculus [2] = test: In vivo lowering of blood glucose levels in diabetic obese ob/ob mice, measuring postprandial blood glucose level on day 3 after 2 hours at 300 uM/kg oral dose; format: functional
How it was run: (§1)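 Adult male C57BL ob/ob mice, fed, grouped (6/group) and matched for blood glucose on day 0; mice under 150 mg/dL excluded. Oral dosing in the morning on days 1-3, vehicle 0.5% CMC with 0.2% Tween-80. Significance versus vehicle.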

Mus musculus [3] = test: In vivo lowering of blood glucose levels in diabetic obese ob/ob mice by measuring postprandial blood glucose level on day 3 after 4 hours at 300 uM/kg oral dose; format: functional; how it was run: as §1
Mus musculus [4] = test: In vivo lowering of blood glucose levels in diabetic obese ob/ob mice by measuring postprandial blood glucose level on day 3 after 8 hours at 300 uM/kg oral dose; format: functional; how it was run: as §1
Mus musculus [5] = test: In vivo lowering of blood glucose levels in diabetic obese ob/ob mice, measuring postprandial blood glucose level on day1 after 2 hours at 300 uM/kg oral dose; format: functional; how it was run: as §1
Mus musculus [6] = test: In vivo lowering of blood glucose levels in diabetic obese ob/ob mice by measuring postprandial blood glucose level on day1 after 4 hours at 300 uM/kg oral dose; format: functional; how it was run: as §1
Mus musculus [7] = test: compound was tested in vivo for lower blood glucose levels in diabetic obese ob/ob mice by measuring postprandial blood glucose level on day 3 after 2 hours at 200 uM/kg oral dose; format: functional; how it was run: as §1
Mus musculus [8] = test: compound was tested in vivo for lower blood glucose levels in diabetic obese ob/ob mice by measuring postprandial blood glucose level on day 3 after 4 hours at 200 uM/kg oral dose; format: functional; how it was run: as §1
Mus musculus [9] = test: compound was tested in vivo for lower blood glucose levels in diabetic obese ob/ob mice by measuring postprandial blood glucose level on day 3 after 8 hours at 200 uM/kg oral dose; format: functional; how it was run: as §1
Mus musculus [10] = test: compound was tested in vivo for lower blood glucose levels in diabetic obese ob/ob mice by measuring postprandial blood glucose level on day1 after 2 hours at 200 uM/kg oral dose; format: functional; how it was run: as §1
Mus musculus [11] = test: compound was tested in vivo for lower blood glucose levels in diabetic obese ob/ob mice by measuring postprandial blood glucose level on day1 after 4 hours at 200 uM/kg oral dose; format: functional; how it was run: as §1
Mus musculus [12] = test: compound was tested in vivo for lower blood glucose levels in diabetic obese ob/ob mice by measuring postprandial blood glucose level on day1 after 4 hours at 300 uM/kg oral dose *p < 0.05; format: functional; how it was run: as §1
[13] = compound was tested in vivo for lower blood glucose levels in diabetic obese ob/ob mice by measuring postprandial blood glucose level on day1 after 2 hours at 15.86 uM/kg oral dose.; format: functional, Mus musculus; how it was run: as §1
[14] = compound was tested in vivo for lower blood glucose levels in diabetic obese ob/ob mice by measuring postprandial blood glucose level on day1 after 4 hours at 15.86 uM/kg oral dose.; format: functional, Mus musculus; how it was run: as §1

Structure (SMILES) | Lowest effective concentration for glucose utilization ≥140% of control [1] [µM] | Efficacy (Mus musculus [2]) [%] | Efficacy (Mus musculus [3]) [%] | Efficacy (Mus musculus [4]) [%] | Efficacy (Mus musculus [5]) [%] | Efficacy (Mus musculus [6]) [%] | Efficacy (Mus musculus [7]) [%] | Efficacy (Mus musculus [8]) [%] | Efficacy (Mus musculus [9]) [%] | Efficacy (Mus musculus [10]) [%] | Efficacy (Mus musculus [11]) [%] | Efficacy (Mus musculus [12]) [%] | Efficacy [13] [%] | Efficacy [14] [%]
CC(=O)N1C[C@@H](COc2ccc(Cl)cc2)O[C@@H]1c1ccc(Cl)c(Cl)c1 | 30 | 69 | 70 | 61 | 8 | 26 | – | – | – | – | – | – | – | –
O=C1CC[C@]2(c3ccc(Cl)cc3)O[C@H](COc3ccc(Cl)cc3)CN12 | 30 | – | – | – | – | – | 14 | -15 | -26 | 31 | 46 | – | – | –
CC(C)C(=O)N1C[C@H](COc2ccc(Cl)cc2)O[C@@H]1c1ccc(Cl)c(Cl)c1 | 30 | 20 | 24 | 6 | 32 | 21 | – | – | – | – | – | – | – | –
O=C1C[C@@H]2O[C@@H](CO)CN12 | 30 | – | – | – | – | – | 53 | 23 | 44 | 66 | 86 | – | – | –
O=C1CCC[C@]2(c3ccccc3)O[C@H](COc3ccc(Cl)cc3)CN12 | 30 | 10 | 50 | 54 | 42 | 29 | – | – | – | – | – | – | – | –
OCc1cc(-c2ccc(C(F)(F)F)cc2)no1 | 100 | 6 | 48 | 50 | 14 | – | – | – | – | – | – | 52 | – | –
O=C1CC[C@]2(c3ccc(Oc4ccccc4)cc3)OCCN12 | 300 | -3 | -1 | -4 | -8 | 11 | – | – | – | – | – | – | – | –
O=C1CC[C@]2(c3ccc4ccccc4c3)O[C@@H](COc3ccc(Cl)cc3)CN12 | >300 | 13 | 7 | 8 | -6 | -11 | – | – | – | – | – | – | – | –
OCc1cc(-c2ccc(Oc3ccccc3)cc2)no1 | 30 | 56 | 14 | 24 | 14 | 15 | – | – | – | – | – | – | – | –
CC(C)C(N)C(=O)NC(C(=O)O)C(O)[C@H]1CN2C(=O)C[C@@H]2O1 (some centres undefined) | 10 | – | – | – | – | – | – | – | – | – | – | – | 63 | 63
O=C1CC[C@]2(c3ccc(Cl)cc3)S[C@@H](COc3ccc(Cl)cc3)CN12 | 10 | 44 | 48 | 35 | 9 | 3 | – | – | – | – | – | – | – | –
CS(=O)(=O)N1C[C@H](COc2ccc(Cl)cc2)O[C@@H]1c1ccc(Cl)cc1 | 100 | 35 | 59 | 29 | -12 | -4 | – | – | – | – | – | – | – | –
COc1ccc([C@]23CCC(=O)N2C[C@@H](COc2ccc(Cl)cc2)O3)cc1 | 30 | -5 | -27 | 12 | -12 | 3 | – | – | – | – | – | – | – | –
O=C1CC[C@]2(c3cccnc3)O[C@H](COc3ccc(Cl)cc3)CN12 | 300 | 1 | 22 | 35 | 22 | 20 | – | – | – | – | – | – | – | –
O=C1CC[C@]2(c3ccc(-c4ccccc4)cc3)O[C@H](COc3ccc(Cl)cc3)CN12 | 10 | 20 | 35 | 7 | 16 | 17 | – | – | – | – | – | – | – | –
COC(=O)N1C[C@H](COc2ccc(Cl)cc2)O[C@@H]1c1ccc(Cl)c(Cl)c1 | 30 | 25 | 19 | -9 | 13 | 40 | – | – | – | – | – | – | – | –
COc1ccc(OC[C@@H]2CN3C(=O)CC[C@]3(c3ccc(Cl)cc3)O2)cc1 | 100 | -19 | -8 | -28 | -17 | -20 | – | – | – | – | – | – | – | –
